Two compounds from ChEMBL document CHEMBL1155242, “Radiolabeled 5-iodo-3'-O-(17beta-succinyl-5alpha-androstan-3-one)-2'-deoxyuridine and its 5'-monophosphate for imaging and therapy of androgen receptor-positive cancers: synthesis and biological evaluation” (J Med Chem, 2009) can be followed below.

In data set [1] the target is T1, Sex hormone-binding globulin (Homo sapiens, UniProt P04278).
T1 sequence (P04278 whole entry): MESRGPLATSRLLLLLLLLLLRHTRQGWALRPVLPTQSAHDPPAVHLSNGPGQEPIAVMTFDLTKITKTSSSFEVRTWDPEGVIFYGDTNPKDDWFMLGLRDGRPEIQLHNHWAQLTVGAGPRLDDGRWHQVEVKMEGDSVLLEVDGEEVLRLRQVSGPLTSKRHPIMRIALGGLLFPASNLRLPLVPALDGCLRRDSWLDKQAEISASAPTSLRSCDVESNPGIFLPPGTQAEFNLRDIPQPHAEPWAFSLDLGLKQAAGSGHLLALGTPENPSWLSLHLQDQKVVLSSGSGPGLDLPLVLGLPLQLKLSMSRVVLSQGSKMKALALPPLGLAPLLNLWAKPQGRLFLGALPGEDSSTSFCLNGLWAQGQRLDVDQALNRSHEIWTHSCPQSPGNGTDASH
The experiment in a line: Binding affinity to human sex hormone binding globulin after 30 mins by size-exclusion HPLC analysis. It is filed as ADME. Summed up: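 Purified human SHBG diluted in PBS pH 7.1 to a range of concentrations; radioligand in CH3CN (10 μL, ~5.4 μCi average) added, vortexed, 30 min at ambient temperature. Aliquots analysed by size-exclusion HPLC for SHBG-bound peak.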

In data set [2] the test system is OVCAR-3. The data set is described as follows: Cellular uptake in human OVCAR-3 cells expressing androgen receptor at 1.75 uCi/mL. It counts as ADME, cell-based. The settings on record: TDE = time-dependent effect. Summed up: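 NIH:OVCAR-3 cells in complete RPMI-1640 exposed to the radioligand for 24 h (concentration series) or at 1.75 μCi/mL for set times; medium then replaced and cells cultured further 24–48 h; whole-cell and DNA uptake in cpm/cell.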

In data set [3] the test system is Serum. The experiment in a line: Stability in mouse serum assessed as time required for formation of [125I]UdR at 10 to 20 uCi/mL after 60 mins by gamma counting. It is filed as ADME, cell-free. The settings on record: 1 h.
Data set [4] relates to LNCaP. The experiment in a line: Cellular uptake in nonproliferating human LNCAP cells expressing androgen receptor after 48 hrs by gamma counting in presence of 1 uM DHT relative to uptake in absence of DHT. It is filed as ADME, cell-based.
The subject of data set [5] is LNCaP. The experiment in a line: Cytotoxicity against human LNCAP cells expressing androgen receptor assessed as cell survival at 8 uCi/mL after 48 hrs. It counts as functional. The gist of the method:
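LNCaP human prostate cancer cells were grown for 48 h with the 125I-labelled compound in the medium, and cell survival was then determined. D37 was expressed as the extracellular concentration in μCi/mL.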

For data set [6], the system named is Mus musculus. The data set is described as follows: Toxicity in athymic NCr mouse xenografted with human OVCAR-3 cells assessed as hemoglobin level at 0.25 mCi, ip administered 31 days after tumor implantation as single bolus dose measured 55 days after implantation […] in presence of SHBG (RVb= 11.5 +/- 1.3 g/dL). It is filed as organism-based. To be noted: in vivo. A general note: Xenograft models place foreign cells or tissue in a host animal.

Data set [7] has as its system Mus musculus. The experiment in a line: Toxicity in athymic NCr mouse xenografted with human OVCAR-3 cells assessed as hematocrit level at 0.25 mCi, ip administered 31 days after tumor implantation as single bolus dose measured 55 days after implantation by gamma counting in presence of SHBG (Rvb= 51.4 +/- 1.6 %). It is filed as organism-based. The settings on record: in vivo, 1320 h.

The subject of the next data set is Blood. The data set is described as follows: Biodistribution in blood of athymic NCr mouse xenografted with human OVCAR-3 cells assessed per gram of tissue at an average 39.5 uCi/dose, ip administered 9 days after tumor implantation as six fractionated doses every 4 days measured after 2 weeks of last dose by gamma counting. The settings on record: in vivo, 336 h. It is filed as ADME, organism-based. The gist of the method:
(§1)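 OVCAR-3-bearing and healthy athymic mice given fractionated ip doses on the six-dose every-4-days schedule; tissues, tumor and lavaged cells γ-counted at necropsy, %ID/g; DNA-bound 125I in cells measured as cpm/cell.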

The subject of data set [8] is OVCAR-3. The data set is described as follows: Antitumor activity against human OVCAR-3 cells xenografted in athymic NCr mouse assessed as tumor burden in peritoneum at 0.25 mCi, ip administered 31 days after tumor implantation as single bolus dose measured 55 days after implantation by gamma counting in presence of SHBG (Rvb= 4.1 +/- 0.6 g). It is filed as functional.

A further data set relates to Heart. The experiment in a line: Biodistribution in heart of athymic NCr mouse xenografted with human OVCAR-3 cells assessed per gram of tissue at an average 39.5 uCi/dose, ip administered 9 days after tumor implantation as six fractionated doses every 4 days measured after 2 weeks of last dose by gamma counting. It is filed as ADME, organism-based. To be noted: in vivo, 336 h. The gist of the method: as §1

The subject of a further data set is Kidney. The data set is described as follows: Biodistribution in kidney of athymic NCr mouse xenografted with human OVCAR-3 cells assessed per gram of tissue at an average 39.5 uCi/dose, ip administered 9 days after tumor implantation as six fractionated doses every 4 days measured after 2 weeks of last dose by gamma counting. It counts as ADME, organism-based. The settings on record: in vivo, 336 h. The gist of the method:
as §1

Data set [9] in a line: Stability in rabbit serum assessed as half life at 10 to 20 uCi/mL by size-exclusion HPLC analysis. It counts as ADME, cell-free, Oryctolagus cuniculus. The gist of the method:
(§2)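 The compound was incubated with rabbit or human serum at ambient temperature, and aliquots were taken at 1, 5 and 24 h. Aliquots were run on size-exclusion HPLC (TSK3000; 0.1 M potassium phosphate/0.1 M Na2SO4, pH 6.8, then an acetonitrile gradient). Extracts were run on C18 reversed-phase HPLC (water/acetonitrile with 0.07% TFA). Half-lives came from a monoexponential fit.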
(In general: SEC sorts molecules by how far they enter the pores of the column.)

Data set [10] deals with Serum. The data set is described as follows: Stability in human serum assessed as half life at 10 to 20 uCi/mL by reversed phase HPLC analysis. It counts as ADME, cell-free. The gist of the method:
as §2

Data set [11] concerns LNCaP. The data set is described as follows: Cellular uptake in single-cell suspension of nonproliferating human LNCAP cells expressing androgen receptor assessed as increase in cellular retention at 0.37 uCi/mL after 5 to 16 hrs by gamma counting. It counts as ADME, cell-based. The gist of the method: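 Low-passage LNCaP held as single-cell suspension (non-proliferating) in RPMI-1640 with radioligand at 0.03 or 0.37 μCi/mL; whole-cell and nuclear radioactivity measured over time.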

The test system of data set [12] is OVCAR-3. The data set is described as follows: Cytotoxicity against human OVCAR-3 cells expressing androgen receptor assessed as cell survival at 0.01 to 5 uCi/mL after 24 hrs. It counts as functional.
The nature of data set [13]: Clearance in peritoneum of athymic NCr mouse xenografted with human OVCAR-3 cells assessed as half life at 1.12 uCi, ip by gamma counting. It is filed as ADME, organism-based. To be noted: in vivo. The gist of the method: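 Peritoneal clearance measured in athymic NCr-nu/nu mice bearing intraperitoneal NIH:OVCAR-3 xenografts after an ip dose of the 125I compound. The peritoneal cavity was lavaged, and 125I was counted in the lavage and in the recovered tumor cells. Half-lives were estimated from the clearance curves.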

Data set [14] is described as follows: Ratio of drug level in tumor to liver in athymic NCr mouse xenografted with human OVCAR-3 cells at 180 uCi, ip administered 9 days after tumor implantation as six fractionated doses every 4 days measured after 24 hrs by gamma counting. It counts as ADME, organism-based. To be noted: in vivo.
Data set [15] in a line: Ratio of drug level in tumor to blood in athymic NCr mouse xenografted with human OVCAR-3 cells at 180 uCi, ip administered 9 days after tumor implantation as six fractionated doses every 4 days measured after 48 hrs by gamma counting. It is filed as ADME, organism-based. To be noted: tumour.
The nature of data set [16]: Ratio of drug level in tumor to kidney in athymic NCr mouse xenografted with human OVCAR-3 cells at 180 uCi, ip administered 9 days after tumor implantation as six fractionated doses every 4 days measured after 48 hrs by gamma counting. It is filed as ADME, organism-based. To be noted: in vivo.
Data set [17] can be described thus: Ratio of drug level in tumor to spleen in athymic NCr mouse xenografted with human OVCAR-3 cells at 180 uCi, ip administered 9 days after tumor implantation as six fractionated doses every 4 days measured after 72 hrs by gamma counting. It is filed as ADME, organism-based. To be noted: in vivo.

In general, Kd refers to the free concentration of one partner at which half of the binding sites on the other are occupied at equilibrium, for simple one-to-one binding. A lower Kd goes with tighter binding.

`C[C@]12CCC(=O)C[C@@H]1CC[C@@H]1[C@@H]2CC[C@]2(C)[C@@H](OC(=O)CCC(=O)O[C@H]3C[C@H](n4cc([125I])c(=O)[nH]c4=O)O[C@@H]3COP(=O)(O)O)CC[C@@H]12` gave a Kd in [1] of 17.2 nM. The Bmax in [1] (human, 0.5 h) amounted to 4.5 nM. The Drug uptake result in the data set with OVCAR-3 [2] is recorded as “tde”; in the data set on LNCaP [4], 30%; with Blood it was 0.003 %ID; in the data set on Heart it was 0.003 %ID; in the data set with Kidney it was 0.013 %ID. In addition, the Stability in the data set on Serum [3] is on record as below 10 min. Also, the Survival with LNCaP [5] is listed as 90%. The results for the Activity with Mus musculus [6], with Mus musculus [7] and with OVCAR-3 [8] were 12.2 g/dL, 55.2% and 3.1 g, respectively.
For the compound `C[C@]12CCC(=O)C[C@@H]1CC[C@@H]1[C@@H]2CC[C@]2(C)[C@@H](OC(=O)CCC(=O)O[C@H]3C[C@H](n4cc([125I])c(=O)[nH]c4=O)O[C@@H]3CO)CC[C@@H]12`, the t1/2 in data set [9] turned out to be 5.7 h; in the data set with Serum [10], 14.7 h; in data set [13], 26 h. For the same compound, in the data set with LNCaP [11], the “fold change (FC)” value stood at 10. The Survival in the data set with OVCAR-3 [12] stood at 95%. Further, the Ratio in [14] was determined as 65; in data set [15] it was 36.5; in [16], 61.8; in data set [17], 11.9.
